High-throughput results as filed in PubChem BioAssay.
Hits are enriched below; roughly 11% of the tested compounds scored in any of these assays.
L major viab: Leishmania major promastigote growth inhibition, primary screen. Leishmania major promastigotes, resazurin fluorescence viability. inhibition, % at 10 µM. hit rate 9% among 200,000;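 note: promastigotes grown with compound for 44 hours at 28 °C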
Diaph act CS: compounds boosting diaphorase resazurin reduction – biochemical, uHTS, resorufin fluorescence, counter-screen for diaphorase-coupled primary assays, primary screen | Diaphorase/resazurin coupled assay, 16 min; hits give high values; 1 = vehicle wells, 0 = NADH-free wells | activation factor at 20 µM | hit rate 0.005% among 190,000 | AID 1229, 2008;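 active = diaphorase activity raised at least twofold by the compound at 20 µM; inactive = activation factor below 2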
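Material: purified diaphorase enzyme from Clostridium kluyveri; Also added: 0.114 mM NADH and 0.1 mM resazurin, final amounts; Doses: single compound dose of 20 µM, 1% DMSO final; Times: 16 min enzyme reaction, ambient temperature; Detection: resorufin fluorescence, excitation 544 nm, emission 590 nm; Measure: increased resorufin signal from activators or reducing compounds.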
G6PDH CS: L. mesenteroides G6PDH inhibitors, counter-screen for G6PDH-coupled screening assays, biochemical, Leuconostoc mesenteroides enzyme | glucose-6-phosphate dehydrogenase [Leuconostoc mesenteroides] | AID 1020, 2008 | Purified L. mesenteroides G6PDH, diaphorase/resazurin coupled fluorescence, 45 min | hit rate 0.12% among 200,000 | inhibition, % at 5 µM
WT yeast gro inh: growth inhibition of WT strain, primary screen, mitochondrial fusion inhibitor project, WT and mutant strains, chemical genetic | mitochondrial fusion phenotypic screen | inhibition, % at 10 µM | hit rate 2.1% among 190,000; in the data active = inhibition above about 58%; tested in S. cerevisiae
Diaphorase inh: diaphorase inhibitors and chemical oxidizers, primary screen, counter-screen for diaphorase-coupled primary assays, biochemical, uHTS, resorufin fluorescence; hit rate 0.69% among 190,000; diaphorase resazurin-to-resorufin fluorescence, NADH, 16 min; bacterial (C. kluyveri) enzyme, not human; inhibition, % at 20 µM;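 active = primary screen inhibition at 20 µM above a set limit, cut at about 50% in these data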;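 note: plate controls were DMSO with full reaction for no effect and wells lacking NADH for full effect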
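System: Bacterial diaphorase enzyme (C. kluyveri) | Incubation: 16-min room-temperature incubation before reading | Benchmarks: No-NADH positive control and DMSO neutral control | Measured by: Resorufin fluorescence 544/590 nm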
Active calls of the source: *; / = no result given. Cut-off read from the data, not from the text of the source, unless noted: active = inhibition above about 50%; inactive = the rest.

SMILES	L major viab	Diaph act CS	G6PDH CS	WT yeast gro inh	Diaphorase inh
Cc1c(CN2CCC(CO)(CC3CCCCO3)CC2)cnn1C (centres undefined)	-7	0.9	15	-9	12
Cc1cc(C)c(S(=O)(=O)NCC(=O)NCc2ccco2)c(C)c1	3	0.9	-5	-14	10
COc1cccc(/C=N/NC(=O)c2cc3c(OC)c(OC)ccc3[nH]2)c1OC	73*	1	5	-3	4
O=C(CSc1cc(Cl)ccc1Cl)NC1CCCc2ccccc21 (centres undefined)	57*	1.1	0	-10	-5
O=C(NC(=S)N1CCN(Cc2ccc3c(c2)OCO3)CC1)c1ccc(Cl)cc1	44	0.8	0	62*	25
Cn1c(=O)c2cc(S(=O)(=O)Nc3ccc4c(c3)OCO4)ccc2n(C)c1=O	30	0.8	-10	-7	18
Clc1ccc(-c2nnc(-c3ccc(Br)cc3)c(N3CCSCC3)n2)cc1	27	1	0	13	2
Oc1ccc(Cl)cc1/C=C/c1ccc2cccc(O)c2n1	89*	0.8	11	71*	25
CCOc1cc(/C=N/NC(=O)CN2CCOCC2)ccc1OCc1ccccc1	6	0.8	-14	-11	18
COc1cccc(/C=C/C(=O)c2ccc(NS(=O)(=O)c3ccc(C)cc3)cc2)c1	99*	0.8	2	10	24
S=C(NCCSCc1ccc(Cl)c(Cl)c1)Nc1ccccc1	15	/	/	/	/
CCOC(=S)SCC(=O)Nc1nc(-c2ccccc2)cs1	4	0.8	-24	80*	25
O=C(O[C@@H]1OC2COC(=O)c3cc(O)c(O)c(O)c3-c3c(cc(O)c(O)c3O)C(=O)O[C@@H]([C@H]1O)[C@@H]2O)c1cc(O)c(O)c(O)c1	-6	0.4	8	18	62*
COc1nc(NCc2ccco2)nc(NC2CCCCC2)n1	19	0.9	2	17	6
COc1cccc(OC)c1C(=O)Nc1cc(C)on1	-2	1	12	-3	1
CCCN(CCO)Cc1ccc(Br)cc1	-3	1	12	3	-2
CCCCCn1c(=O)c(-c2nc3ccccc3[nH]2)c(O)c2ccccc21	56*	1.1	-2	-7	-6
COc1ccccc1/C=C/C(=O)OCC(=O)c1c(N)n(C)c(=O)n(C)c1=O	-9	1	-9	-5	4
COc1cc([N+](=O)[O-])ccc1NC(=O)CSc1nc2ccccc2n1-c1ccccc1	92*	1	6	13	3
COc1ccc2cc3cc(C(=O)NCCN4CCc5ccccc5C4)oc3nc2c1	99*	1	3	-5	4
Clc1ccc2nc(CSCc3ccccc3)cn2c1	10	0.9	1	36	9
Cc1cc2nc(/C(C#N)=C/c3ccncc3)[nH]c2cc1C	29	0.9	-7	9	9
O=C(N/N=C/c1ccc[nH]1)c1sc2ccccc2c1Cl	99*	0.9	8	14	13
CCOC(=O)C1=C(C)N(c2ccccc2)C(=O)NC1c1cccc([N+](=O)[O-])c1 (centres undefined)	95*	0.7	6	5	27
Clc1ccc(SCCn2cncn2)cc1	1	0.8	1	-1	16
SMILES	L major viab	Diaph act CS	G6PDH CS	WT yeast gro inh	Diaphorase inh
CCOC(=O)c1nc(Nc2ccc(N3CCC(C)CC3)cc2)c2ccccc2n1	53*	0.7	-3	26	30
CCc1c(-c2n[nH]c(=S)n2Cc2ccccc2)csc1C	-7	0.8	16	16	25
Cc1ccc(NC(=S)N(CCCN(C)C)Cc2cc3cc4c(cc3[nH]c2=O)OCO4)c(C)c1	4	0.9	6	7	7
COc1ccc(-c2nc3ccccc3n2Cc2ccccc2)cc1	53*	1	6	45	5
COc1cc(-c2nnc3n(CCc4ccccc4)c(=O)c4ccccc4n23)cc(OC)c1OC	72*	1.1	-2	-5	-9
OCCN=c1cc(-c2ccccc2)oc2ccc(Cl)cc12	84*	1.1	2	-1	-8
COc1ccc(C(c2nnnn2CCc2ccccc2)N2CCN(C3CCCC3)CC2)cc1OC (centres undefined)	100*	0.9	-2	-1	8
CCCCNCc1cc(Cl)c(OCCC)c(OCC)c1	90*	1.1	-1	-2	-7
O=C(c1cc(-c2ccc(F)cc2)on1)N1CCCc2ccccc21	-2	0.9	4	45	14
COc1ccc(-c2csc(NC(=O)CSc3nc(SC)ns3)n2)cc1	52*	0.9	6	35	14
CCOC(=O)/C(C(=O)Nc1ccc(Cl)cc1Cl)=C1/NC(C)(C)Cc2ccccc21	73*	0.8	-2	13	16
CC(C)CCN1CCN(Cc2ccon2)CC1CCO (centres undefined)	-2	1.1	12	3	-11
COc1ccc(CC(=O)Nc2cccc(S(=O)(=O)N3CCCCCC3)c2)cc1OC	84*	0.8	19	-19	17
COc1cc(/C=C(\C#N)c2nc(-c3cc4ccccc4oc3=O)cs2)ccc1O	61*	0.9	-21	-12	7
CCn1c(/C=C/c2ccccc2)nc2ccccc21	77*	1	4	-3	-4
Cc1ccc2nc(NC(=O)C3CCN(S(=O)(=O)c4cccc5nsnc45)CC3)sc2c1	28	0.7	-23	39	27
O=c1cc(-c2ccc(C3CCCCC3)cc2)[nH][nH]1	2	1.1	3	69*	-14
Nc1nc(N2CCN(c3cccc(Cl)c3)CC2)n[nH]1	0	1.1	8	2	-8
OC(CNC1CCCc2ccccc21)COc1c(Cl)cccc1Cl (centres undefined)	93*	1	-2	21	5
CCCCn1c(=O)[nH]c(=O)c2c1nc(-c1ccccc1F)n2Cc1ccccc1OC	41	0.9	3	27	12
O=S(=O)(Nc1cccc2cccnc12)c1ccc(S(=O)(=O)N2CCCC2)cc1	99*	0.7	12	3	26
CNC(=S)NCc1ccc2[nH]c(C)cc2c1	-7	1	2	-38	0
COc1cc(C2Nc3ccc4ncccc4c3C3=C2C(=O)CCC3)ccc1O (centres undefined)	-3	0.8	12	-12	19
COC(=O)Cn1cnc(=O)c(C#N)c1/C=C/N(C)C	-1	0.7	11	-10	26
COc1ccc2nc(SCC(=O)Nc3ccc(S(=O)(=O)Nc4nccc(C)n4)cc3)[nH]c2c1	-2	0.9	13	-12	7
